Reference: the EternaBench riboswitch data

System: MS2 coat protein
Experiment: apparent Kd, MS2 coat protein; higher = weaker binding; RNA-MaP array; FMN 200 µM where present
In short: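 Two titrations, one without ligand and one with constant ligand, were run with SNAP-549-labelled MS2 coat protein from 0.7 or 1.5 nM, doubling to 3 µM. The targets were designs transcribed by stalled E. coli RNA polymerase on Illumina sequencing-chip clusters, in 100 mM Tris-HCl pH 7.5, 80 mM KCl, 4 mM MgCl2, BSA, DTT, yeast tRNA and Tween-20. The apparent Kd is the median of filtered per-cluster binding-curve fits, with green signal normalised to red-channel RNA signal and control-cluster median Fmax.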

[1] = designed as: OFF switch for flavin mononucleotide, no ligand
[2] = ligand present: flavin mononucleotide, designed as: OFF switch for flavin mononucleotide
[3] = designed as: ON switch for flavin mononucleotide, no ligand
[4] = ligand present: flavin mononucleotide, designed as: ON switch for flavin mononucleotide

Sequence	apparent Kd [1] [nM]	apparent Kd [2] [nM]	apparent Kd [3] [nM]	apparent Kd [4] [nM]
AACACGUGAGGAUAUACAUGAGGAUCACCCAUGUUGGUACAAUCCUGUCCGACUAUCCGUAGAAGGCAUUGACU	38.7	–	–	–
UUCGUGCAGCUUUGCUGUAUGCGUACAUGAGGAUCACCCAUGUAGGAUAUGGUAGGCUUUGCUUACUAGAAGGAUAGUGUGAUC	97	40.3	–	–
CGAUGACAAAGUCAUCGAUUACGAACAUGAGGAUCACCCAUGUAGGAUAUGCUACUCAAAGAGUAGCAGAAGGACAUGUGUCUU	35.6	155	–	–
UAGAAGUCAGGAUAUGCAUGGCGGGACUUGCGUCGUGGCGUGCAGAAGGGACAUGAGGAUCACCCAUGUAAAGA	56.1	53.4	–	–
AACGAGCAAGAUUAUUAUGAAUAAACAUGAGGAUCACCCAUGUAGGAUAUGCAGUGGAAUACACUGCAGAAGGACAUAAGCUCG	7.2	19	–	–
GUCUUCCUAGGAUAUACAUGAGGAUCACCCAUGUACAGUUUCGUCUUGGGAUACUCGCGUAGAAGGAGGUGGAU	31.9	23.4	–	–
UUCAGCUCGUGAGGAUAUACAUGUGCUGGAAACAGCAUUAUAUUUUUCACAUGAGGAUCACCCAUGUAGAAGGCACGAGCUGAG	15.7	27.3	–	–
UAAUAAUUAUGAGGAUAUAUACAACAUGAGGAUCACCCAUGUACCCAUGUAGUAGAAGGCAUAUUUUUAGUUAAUAACACAACU	–	–	71.3	30
CGUAUGUCAGGAUAUGUGUAUGCCGCUCAGGGCGAGCGGCAGCAGAAGGGACAUGAGGAUCACCCAUGUUCGGG	62.5	127	–	–
GCUAGUAUUGCAGGAUAUUGUAAAUUAUUAUUUCAAGAAGGGCAUUACAUGAGGAUCACCCAUGUCAUCCUUUGGAAUACUAGC	6.19	6.51	–	–
CCUAUGUGAGGAUAUCACUGGUCUUCUCACUGGAUGAUUAGUGAGAAGGCACAUGAGGAUCACCCAUGUCGGUG	656	451	–	–
AUUUUUUAUGUAGGAUAUGCUUGUGGUAAGAUAGCAGAAGGACAUGAGGAUCACCCAUGUUAAUGAUAGAGAUUUUAUGUUGGU	38.8	58.8	–	–
GGAAAGUGAGGAUAUGCAUAACAAACACAAACACAAACAAAGCAGAAGGCACAUGAGGAUCACCCAUGUAAACA	21.1	18.1	–	–
AGACGACAACAUGAGGAUCACCCAUGUUCUAGUUUAGAGUCGCAGGAUAUGACUUCGAAGCUUAGUCAGAAGGGUGAAUUCACA	–	–	37.8	51
AACAUGUGAGGAUAUUAGUUGUACGUCAAUAGACGUAUAAGUGAGAAGGCACAUGAGGAUCACCCAUGUUCCUG	43.7	464	–	–
GCCUCACAUGAGGAUCACCCAUGUCAGGAUAUGGACUCGAGGGUCUUGGAAGACUGGGCCAGAAGGGACUAUGG	57	83	–	–
AUCCUUAACAAGGAUAUCGGGCGGGAAAUUGUUUGAGAAGGUGUGACAUGAGGAUCACCCAUGUGGCGCGUGGG	317	257	–	–
UUGGACCUCGUAGGAUAUGUAGGAUAUUCCUACAUGAGGAUCACCCAUGUUGACAUGGAAGAAGGACAGAAGGACGAUGUCCAU	–	–	311	5.32
CUUUUGUGAGGAUAUUCGUAGUAAAUAAAUAAAAUUAUUACGGAGAAGGCACAUGAGGAUCACCCAUGUUCCUU	17.1	50.3	–	–
AUGGUCAUGUUAGGAUAUGACGCGCUGUACGCAUCAGAAGGAACAUGAGGAUCACCCAUGUAUAGAGUAUUAUCGCUUACUCUC	52.7	85.3	–	–
CCCGGGUUUGUGAGGAUAUGCCCGGGUAAACCCGGGUAGAAGGCACAUGAGGAUCACCCAUGUAAGGGCCCGGG	16.7	17	–	–
UCGUUUAUACAAGGAUAUCAAUUAUAGCUAAAUUUAACAUGAGGAUCACCCAUGUAACUAUGGAGUGAGAAGGUGUAAUGACUU	–	–	401	251
AAGUCUGGAUGAGGAUAUCAGCUGUAACUGACGUCGACAUGAGGAUCACCCAUGUUGCUAUAGGGUGAGAAGGCAUUUGGGCAA	–	–	106	28.6
UUGAAGAAUUAAGGAUAUUGAAUACAUAUGUUAAACAUGAGGAUCACCCAUGUGGGUUGCGGUAUCGAGAAGGUAAAUUACUAG	–	–	83	78.7

Sequence	apparent Kd [1] [nM]	apparent Kd [2] [nM]	apparent Kd [3] [nM]	apparent Kd [4] [nM]
AAUUAAUUAAUACAUGAGGAUCACCCAUGUAAUUAUUAGAUCAAGGAUAUCAGCUCGUUUAGAGCUGAGAAGGUGAUCACAUGU	–	–	373	109
AUUGGUUAAGGAUAUCCCUUAGCAGACAUGAGGAUCACCCAUGUCGUCAUGAGGCCAGGCGGAGAAGGUGACUAAU	55.4	35.8	–	–
CCUGGAUCAUGAGGAUAUGGCACCUUAUUGGUGCCAGAAGGCAUGUCUUUUGACAUGAGGAUCACCCAUGUAAUAAAUUCCAGG	–	–	933	131
CGCAAACAUGAGGAUCACCCAUGUCAAUGUGAUCAAGGAUAUGGGUUCCUAAACGGAACACCAGAAGGUGAGUAGA	–	–	85.2	23.8
GUAUAUCACUUAGGAUAUCUGUAAUUUAUUGAAACAUGAGGAUCACCCAUGUUCAUAAAUUUAUAGGAGAAGGGAGUGAUAUAC	–	–	4.19	4.24
GACCGUCACAAUAACCGGUUGAACGAGGAUAUGAUCACUGGGCCUGCACAUGAGGAUCACCCAUGUCAGAAGGCGUUCAGUCCC	5.53	16.4	–	–
CUACUCGUUGUGAGGAUAUCGUUUUCGUCACGGAUCGAGAAGGCACAUGAGGAUCACCCAUGUUUGAUGUGGAU	32.1	79.7	–	–
ACCGCACAUGAGGAUCACCCAUGUCAGGAUAUACAAGAAAAUCAGGCUAAUGCCUGAAGUAGAAGGGACGAGGA	22.4	14.2	–	–
GGAGCACAUGAAUACAUGAGGAUCACCCAUGUCGAAUGAUAUGAGGAUAUGCAUCGGAAAACGAUGUAGAAGGCAUAGUGCUCC	–	–	60	11.4
ACAGUAUAUGUAGGAUAUCAUUGGUUAGGUAGGUGAGAAGGGCAUAGUACAUGAGGAUCACCCAUGUGUUGGUCCUCGCAGAAA	376	252	–	–
GAGAAGAGGGAAGGAUAUACAUGAGGAUCACCCAUGUAGAUAGGUUUAAUAGGUUGUUGUAGUUUGUAGAAGGUCCGGUUUGUU	17.8	16.7	–	–
UUAAUCUAUACAGGAUAUCCAUACGCUGCAUACGGAGAAGGGUAACAAUCAUGAGGACAUGAGGAUCACCCAUGUUCUGAGCAU	–	–	11.7	10.7
UGAUCAAAUGUCAGGAUAUGCUGUUGUAAUCAACAGCAGAAGGGACAUGAGGAUCACCCAUGUCUUGUCGAUUU	12.9	37.3	–	–
UUAAUUAACAAGAAGGCUAACAUGAGGAUCACCCAUGUUGUACAUGGAUAUAGAGGAUAUUGCUAAUAAUUAUUUAUCUUAAUU	25.3	19.4	–	–
GCGGCCAACGUAGGAUAUCUUCAGCCACAGCACAUUGCUGUACAUGAGGAUCACCCAUGUCCUGGAGAGAAGGACGGACGGCAG	–	–	37.7	8.73
UUAAAUCAUGUAGGAUAUGCAUGGCGAAGCUACGCAGAAGGACAUGAGGAUCACCCAUGUGCUAGCUACCGAGUACGGUGGCAA	64.9	251	–	–
CCCACGCAUGAGAAGGGACAGGCGUGCAAUUCGACAUGAGGAUCACCCAUGUCAGGAUAUCAGUUAAGGUGGGCAGAACCAAUG	16.9	76.7	–	–
GUGAGGUCAGGAUAUGCAUGGCGGGACUUGCGUCGUGGCGUGCAGAAGGGACAUGAGGAUCACCCAUGUGGAGG	225	302	–	–
AAGAAGAACGUAGGAUAUCAAUGAGGAUCACCCUGAGAAGGACGUGAGGACAUGAGGAUCACCCAUGUGGAUCACCCAUGUCAU	168	130	–	–
ACAUGGAAGCAGGAUAUGCUUGUUUAAUUGUUUGCAGAAGGGCUAACAUGAGGAUCACCCAUGUAAGAGGUCUA	17	29.6	–	–
CGUAUGGACAGAGGAUAUGCCGAUAGGAUCUACUAUCGAAGAAUCCUCACAUGAGGAUCACCCAUGUAGAAGGCUGUCCAUACU	8.15	36.3	–	–
AAUUAACUCACAGGAUAUAGCAGAGGUCGCGUAAACUUACAGGCGACGAGGCUAGAAGGGUGACCACAUGAGGAUCACCCAUGU	–	–	648	98.8
AUCAGCUCGUCAGGAUAUACGUCACUGCGUCAGCAGUGUGGUAGGAUCACAUGAGGAUCACCCAUGUAGAAGGGACGAGCUGAU	23.8	297	–	–
UAAUCGUUGCAGAAGGUUAUUUUUUUAACAAGUCUCUUAACAUGAGGAUCACCCAUGUUUUUGAUGAAGGAUAUGCAACGGUAG	5.89	6.15	–	–
